Data reported in ChEMBL document CHEMBL4431303, “Minor Pyranonaphthoquinones from the Apothecia of the Lichen Ophioparma ventosa” (J Nat Prod, 2016).
≈ marks a conversion by molar mass, not a printed value. Calls of active or inactive are those of the source. The rule behind the calls is not given here.

Legend:
B16 = test: Cytotoxicity against mouse B16 cells assessed as cell growth inhibition incubated for 72 hrs by MTT assay; assay type: functional, cell-based; conditions: B16, 72 h
HaCaT = test: Cytotoxicity against human HaCaT cells assessed as cell growth inhibition incubated for 72 hrs by MTT assay; assay type: functional, cell-based
[1] = Antioxidant activity assessed as DPPH radical scavenging activity after 5 mins by spectrophotometric analysis; assay type: functional
[2] = Antioxidant activity after 5 mins by NBT assay; assay type: functional
Summary of the method: (§1)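 Nonenzymatic superoxide scavenging read in 96-well plates. Final mixture: NADH 78 μM, NBT 50 μM, PMS 10 μM, test compound at 350, 116, 39 and 13 μM. Reagents in 16 mM Tris-HCl pH 8, compounds in DMSO. After 5 min at room temperature, absorbance at 560 nm against a no-PMS blank. IC50 taken from steady-state percent inhibition per dilution. Ascorbic acid as positive control. Triplicates averaged.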

[3] = Antioxidant activity assessed as superoxide anion radical scavenging activity after 5 mins by spectrophotometric analysis; assay type: functional; summary of the method: as §1
[4] = Cytotoxicity against human Huh7D12 cells assessed as cell growth inhibition; assay type: functional, cell-based; conditions: Huh-7D12
Caco-2 = test: Cytotoxicity against human Caco2 cells assessed as cell growth inhibition; assay type: functional, cell-based
MDA-MB-231 = test: Cytotoxicity against human MDA-MB-231 cells assessed as cell growth inhibition; assay type: functional, cell-based
HCT-116 = test: Cytotoxicity against human HCT116 cells assessed as cell growth inhibition; assay type: functional, cell-based
Summary of the method: (§2)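 Inhibition of proliferation tested on a panel of human lines: Huh7D12 (differentiated hepatocellular carcinoma), Caco 2 (differentiating colorectal adenocarcinoma), MDA-MB-231 (breast carcinoma), HCT-116 (actively proliferating colorectal carcinoma), PC3 (prostate carcinoma) and NCI-H2 (lung carcinoma). Diploid skin fibroblasts served as the normal control line. Result reported as IC50.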

PC-3 = test: Cytotoxicity against human PC3 cells assessed as cell growth inhibition; assay type: functional, cell-based; summary of the method: as §2
[5] = Cytotoxicity against human NCI-H2 cells assessed as cell growth inhibition; assay type: functional, cell-based; summary of the method: as §2
Fibroblast = test: Cytotoxicity against human Fibroblasts assessed as cell growth inhibition; assay type: cell-based; summary of the method: as §2

Compound	IC50 (B16) [nM]	IC50 (HaCaT) [nM]	IC50 [1]	IC50 [2] [nM]	IC50 [3] [nM]	inhibition [3]	IC50 [4] [nM]	IC50 (Caco-2) [nM]	IC50 (MDA-MB-231) [nM]	IC50 (HCT-116) [nM]	IC50 (PC-3) [nM]	IC50 [5] [nM]	IC50 (Fibroblast) [nM]
COC1=CC(=O)c2c(O)c3c(c(O)c2C1=O)[C@@H]1O[C@@H](C)C[C@@H]1OC3=O	> 10000	> 10000	Not Active	49900	50000								
COC1=CC(=O)c2c(O)c3c(c(O)c2C1=O)[C@@H](OC)[C@H](C)OC3=O			Not Active	6100		Active							
COC1=CC(=O)c2c(O)c3c(c(O)c2C1=O)C[C@H](C)OC3=O	2400	14200	> 500 µg/mL	1900		Active	3000	4000	10000	2600	4000	2500	4000
O=C1O[C@H]([C@@H](O)CO)C(O)=C1O [ASCORBIC ACID]				22100		Active							
COc1cccc2c1C(=O)c1c(O)c3c(c(O)c1C2=O)C[C@@](O)(C(=O)CO)C[C@@H]3O[C@H]1C[C@H](N)[C@H](O)[C@H](C)O1 [DOXORUBICIN]	430	530					60	30	30	80	90	40	40
O=C(O)c1cc(O)c(O)c(O)c1 [GALLIC ACID]			7.2 µg/mL (≈ 42.3 µM)										
CC(=O)O[C@H]1C(=O)[C@@]2(C)[C@H]([C@H](OC(=O)c3ccccc3)[C@]3(O)C[C@H](OC(=O)[C@H](O)[C@@H](NC(=O)c4ccccc4)c4ccccc4)C(C)=C1C3(C)C)[C@]1(OC(C)=O)CO[C@@H]1C[C@@H]2O [PACLITAXEL]							8	14	21	3	4	20	> 250
CC[C@H](CO)Nc1nc(NCc2ccccc2)c2ncn(C(C)C)c2n1 [SELICICLIB]												18000	7000
CC[C@]1(O)C[C@H]2CN(CCc3c([nH]c4ccccc34)[C@@](C(=O)OC)(c3cc4c(cc3OC)N(C=O)[C@H]3[C@@](O)(C(=O)OC)[C@H](OC(C)=O)[C@]5(CC)C=CCN6CC[C@]43[C@@H]65)C2)C1 [VINCRISTINE]	500	650											
